The record followed here is ChEMBL document CHEMBL4400511, “Benzothiopyranoindole- and pyridothiopyranoindole-based antiproliferative agents targeting topoisomerases” (2019).

Experiment [1] has as its target T1, DNA topoisomerase 1 (Homo sapiens) (UniProt P11387).
T1 sequence (whole entry): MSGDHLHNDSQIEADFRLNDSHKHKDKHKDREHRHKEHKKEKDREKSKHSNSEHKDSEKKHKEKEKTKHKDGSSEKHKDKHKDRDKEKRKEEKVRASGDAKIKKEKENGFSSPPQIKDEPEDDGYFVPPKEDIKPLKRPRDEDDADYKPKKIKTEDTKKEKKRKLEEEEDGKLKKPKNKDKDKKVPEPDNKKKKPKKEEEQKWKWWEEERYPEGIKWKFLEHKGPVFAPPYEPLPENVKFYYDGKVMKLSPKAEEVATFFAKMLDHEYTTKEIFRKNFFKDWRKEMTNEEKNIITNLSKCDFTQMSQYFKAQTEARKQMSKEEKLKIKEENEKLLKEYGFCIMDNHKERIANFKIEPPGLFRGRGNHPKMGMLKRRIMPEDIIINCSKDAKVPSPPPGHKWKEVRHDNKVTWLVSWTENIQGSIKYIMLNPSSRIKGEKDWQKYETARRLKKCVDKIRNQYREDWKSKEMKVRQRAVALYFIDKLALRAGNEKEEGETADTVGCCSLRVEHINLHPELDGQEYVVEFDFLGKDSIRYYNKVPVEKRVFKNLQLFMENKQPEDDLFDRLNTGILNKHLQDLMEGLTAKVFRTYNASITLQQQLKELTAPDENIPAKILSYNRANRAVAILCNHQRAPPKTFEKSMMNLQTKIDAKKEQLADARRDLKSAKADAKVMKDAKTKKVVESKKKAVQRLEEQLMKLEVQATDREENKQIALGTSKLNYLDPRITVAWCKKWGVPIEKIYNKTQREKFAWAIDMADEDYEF
The experiment is described as follows: Inhibition of recombinant human topoisomerase 1 assessed as decrease in relaxation of supercoiled pBR322 DNA after 60 mins by ethidium bromide staining based agarose gel electrophoresis method. Put shortly:
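Human recombinant Topo I was incubated with supercoiled pBR322 DNA, with or without compound at a series of µM concentrations. Read-out is the number of relaxed topoisomers formed.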

Experiment [2] deals with DNA topoisomerase 2-alpha (Homo sapiens) (UniProt P11388). The experiment is described as follows: Inhibition of recombinant human topoisomerase 2alpha assessed as decrease in relaxation of supercoiled pBR322 DNA after 60 mins by ethidium bromide staining based agarose gel electrophoresis method. Put shortly:
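Topo II was incubated with supercoiled pBR322 DNA, with or without compound at a series of µM concentrations. Read-out is topoisomer formation from supercoiled DNA on a gel. Reference is 10 µM m-AMSA.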

Experiment [3] deals with Salmon testes DNA. The experiment is described as follows: Binding affinity to salmon DNA at compound to DNA ratio of 0.04 by linear flow dichroism analysis. The format is nucleic-acid assay. As to conditions: Salmonidae.
The target in experiment [4] is DNA topoisomerase 2-alpha (Homo sapiens) (UniProt P11388). The experiment is described as follows: Poison activity at recombinant human topoisomerase-2 assessed as stabilization of covalent topo-2-DNA cleavage complex by measuring linear DNA formation at 10 uM using supercoiled pBR322 DNA as substrate after 60 mins by agarose gel electrophoresis method. Summed up: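 Cleavable-complex assay: supercoiled pBR322 DNA was incubated with Topo II, with or without compound at a series of µM concentrations. Enzyme-mediated linear DNA marks cleavage-complex stabilisation. Reference poison is 10 µM m-AMSA.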
Sequence of DNA topoisomerase 2-alpha (Homo sapiens) (P11388 whole entry): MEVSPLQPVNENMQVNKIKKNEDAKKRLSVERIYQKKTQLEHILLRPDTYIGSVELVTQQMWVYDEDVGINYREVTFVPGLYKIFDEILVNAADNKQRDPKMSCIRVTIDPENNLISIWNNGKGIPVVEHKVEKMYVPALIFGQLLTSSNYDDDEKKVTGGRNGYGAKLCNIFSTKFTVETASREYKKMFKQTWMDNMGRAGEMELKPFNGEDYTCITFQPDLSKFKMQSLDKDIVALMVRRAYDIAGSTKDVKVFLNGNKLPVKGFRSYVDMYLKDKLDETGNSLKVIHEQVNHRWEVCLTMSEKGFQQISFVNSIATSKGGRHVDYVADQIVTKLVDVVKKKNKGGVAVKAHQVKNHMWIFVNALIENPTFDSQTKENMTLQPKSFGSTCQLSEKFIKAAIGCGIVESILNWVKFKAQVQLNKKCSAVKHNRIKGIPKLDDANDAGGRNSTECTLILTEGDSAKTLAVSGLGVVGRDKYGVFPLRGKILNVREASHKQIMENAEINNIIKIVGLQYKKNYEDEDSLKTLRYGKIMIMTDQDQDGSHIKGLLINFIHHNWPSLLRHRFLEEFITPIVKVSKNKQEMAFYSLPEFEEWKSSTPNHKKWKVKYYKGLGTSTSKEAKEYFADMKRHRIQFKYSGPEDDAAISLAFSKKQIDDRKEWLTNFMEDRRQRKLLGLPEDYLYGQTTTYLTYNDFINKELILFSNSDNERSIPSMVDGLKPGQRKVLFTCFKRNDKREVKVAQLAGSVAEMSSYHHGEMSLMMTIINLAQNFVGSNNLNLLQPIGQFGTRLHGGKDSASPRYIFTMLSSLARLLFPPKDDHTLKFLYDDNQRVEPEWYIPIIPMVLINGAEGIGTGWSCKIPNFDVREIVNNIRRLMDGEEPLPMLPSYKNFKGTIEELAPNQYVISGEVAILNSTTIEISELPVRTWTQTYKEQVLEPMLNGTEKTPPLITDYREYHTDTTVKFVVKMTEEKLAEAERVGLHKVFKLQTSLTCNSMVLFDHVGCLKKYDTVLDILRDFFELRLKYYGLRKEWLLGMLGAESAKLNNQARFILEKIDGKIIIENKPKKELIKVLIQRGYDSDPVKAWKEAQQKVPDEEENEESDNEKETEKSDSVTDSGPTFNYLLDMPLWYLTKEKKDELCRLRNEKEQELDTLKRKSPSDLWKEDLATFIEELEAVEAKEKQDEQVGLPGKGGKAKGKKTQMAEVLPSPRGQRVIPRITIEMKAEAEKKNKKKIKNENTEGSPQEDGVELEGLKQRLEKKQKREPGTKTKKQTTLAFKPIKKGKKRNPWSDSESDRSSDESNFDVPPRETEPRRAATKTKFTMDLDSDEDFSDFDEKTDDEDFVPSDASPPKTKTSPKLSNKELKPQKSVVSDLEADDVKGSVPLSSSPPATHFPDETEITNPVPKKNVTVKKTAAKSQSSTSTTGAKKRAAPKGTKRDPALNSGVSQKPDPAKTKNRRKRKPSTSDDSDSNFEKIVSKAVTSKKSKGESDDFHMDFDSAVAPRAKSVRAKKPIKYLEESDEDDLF

The next experiment relates to A-431. In words: Growth inhibition in human A431 cells after 72 hrs by trypan blue dye-based assay. It is filed as functional. As to conditions: A-431, 72 h. Summed up: (§1)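 Three human tumour lines were used: HeLa (cervix adenocarcinoma), A-431 (epidermoid/squamous carcinoma) and MSTO-211H (biphasic mesothelioma). GI50 is the µM concentration giving 50% cell death relative to the untreated control culture. Ellipticine was run as reference.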

In experiment [5] the target is T1, DNA topoisomerase 1 (Homo sapiens). The experiment is described as follows: Poison activity at recombinant human topoisomerase-1 assessed as stabilization of covalent topo-1-DNA cleavage complex by measuring nicked DNA formation at 0.5 to 50 uM using supercoiled pBR322 DNA as substrate after 60 mins by agarose gel electrophoresis method. Summed up:
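Cleavable-complex assay: supercoiled pBR322 DNA was incubated with Topo I, with or without compound at a series of µM concentrations. Nicked DNA formation marks covalent complex stabilisation. Reference is 0.5 µM camptothecin.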

Another experiment has as its system MSTO-211H. The experiment is described as follows: Growth inhibition in human MSTO-211H cells after 72 hrs by trypan blue dye-based assay. It is filed as functional. Summed up: as §1
Another experiment relates to HeLa. The experiment is described as follows: Growth inhibition in human HeLa cells after 72 hrs by trypan blue dye-based assay. It is filed as functional. Summed up: as §1
In experiment [6] the test system is Salmon testes DNA. The experiment is described as follows: Binding affinity to salmon DNA at compound to DNA ratio of 0.08 by linear flow dichroism analysis. It is filed as nucleic-acid assay. As to conditions: Salmonidae.

Activity calls are given as the source filed them. No cut-off for these calls is given here.

Broadly, the GI50 is the concentration at which growth is held to half of that of the control. Lower therefore signals greater sensitivity of the cells. `CN(C)CCn1c2ccccc2c2sc3ncccc3c(=O)c21`: the inhibition result in experiment [1] and in [2] was “Dose-dependent effect” in each case. For the same molecule, the outcome (in the experiment with Salmon testes DNA [3]; in experiment [4]) was Active. Further, the results for the GI50 in the experiment on A-431, in the experiment with MSTO-211H and in the experiment with HeLa were 0.54 µM, 1.08 µM and 1.55 µM, respectively. In addition, the outcome in [5] was inactive.
Turning to `COc1ccc2c(c1)c1sc3cc(Cl)ccc3c(=O)c1n2CCN(C)C`, the inhibition entry in experiment [1] and in experiment [2] was “Dose-dependent effect” in each case. Further, the result (in experiment [4]; in the experiment with Salmon testes DNA [6]) was Active. The GI50 with A-431 worked out at 2.67 µM; in the experiment with MSTO-211H, 2.96 µM; in the experiment on HeLa, 2.79 µM. For the same molecule, the outcome in experiment [5] was inactive.
Regarding `CCN(CC)CCn1c2ccccc2c2sc3ncccc3c(=O)c21`, the inhibition result in experiment [1] and in experiment [2] was “Dose-dependent effect” in each case. Besides, the outcome (with Salmon testes DNA [3]; in experiment [4]) was Active. Further, the GI50 is 0.47 µM in the experiment on A-431, 1.33 µM with MSTO-211H and 2.57 µM with HeLa. Also, the result in [5] was inactive.
Regarding `CN(C)CCn1c2ccc(Cl)cc2c2sc3ncccc3c(=O)c21`, the inhibition result in experiment [1] and in experiment [2] was “Dose-dependent effect” in each case. Also, the outcome (in the experiment with Salmon testes DNA [3]; in experiment [4]) was Active. Also, the GI50 stood at 2 µM in the experiment on A-431, 2.36 µM in the experiment on MSTO-211H and 3.02 µM in the experiment on HeLa. The outcome in [5] was inactive.
Consider `COc1ccc2c(c1)c1sc3ccccc3c(=O)c1n2CCN(C)C`, for which the inhibition entry in [1] and in experiment [2] was “Dose-dependent effect” each time. Further, the outcome (in [4]; in the experiment on Salmon testes DNA [6]) was Active. The GI50 in the experiment on A-431 was 2.24 µM; in the experiment with MSTO-211H it was 2.37 µM; in the experiment with HeLa it was 5.81 µM. For the same molecule, the outcome in experiment [5] was inactive.
In the case of `COc1cc2c3sc4cc(Cl)ccc4c(=O)c3n(CCN(C)C)c2cc1OC`, the inhibition entry in [1] and in experiment [2] was “Dose-dependent effect” each time. The outcome (in the experiment on Salmon testes DNA [3]; in [4]) was Active. Moreover, the values for the GI50 in the experiment on A-431, in the experiment on MSTO-211H and with HeLa were 3.19 µM, 1.82 µM and 3.54 µM, respectively. For the same molecule, in experiment [5], the result was inactive.
Consider `CCN(CC)CCn1c2cc(OC)c(OC)cc2c2sc3ccccc3c(=O)c21`, for which the inhibition result in experiment [1] and in experiment [2] was “Dose-dependent effect” in each case. For the same molecule, the result (in the experiment with Salmon testes DNA [3]; in experiment [4]; in [5]) was Active. Moreover, the figures for the GI50 with A-431, in the experiment on MSTO-211H and in the experiment with HeLa were 1.11 µM, 0.7 µM and 1.77 µM, respectively.
On to `CN(C)CCn1c2ccc(Cl)cc2c2sc3cc(Cl)ccc3c(=O)c21`, for which the inhibition entry in [1] and in [2] was “Dose-dependent effect” each time. The result (in [4]; with Salmon testes DNA [6]) was Active. For the same molecule, the results for the GI50 in the experiment with A-431, in the experiment on MSTO-211H and in the experiment with HeLa were 1.76 µM, 1.64 µM and 2.66 µM, respectively. Further, in experiment [5], the result was inactive.
As for `CCN(CC)CCn1c2cc(OC)c(OC)cc2c2sc3ncccc3c(=O)c21`, the inhibition entry in [1] and in [2] was “Dose-dependent effect” throughout. Further, the result (in the experiment on Salmon testes DNA [3]; in experiment [4]; in [5]) was Active. Moreover, the GI50 came out at 2.67 µM with A-431, 0.62 µM in the experiment with MSTO-211H and 6.93 µM with HeLa.
For the molecule `CCN(CC)CCn1c2cc(OC)c(OC)cc2c2sc3cc(OC)ccc3c(=O)c21`, the inhibition entry in [1] and in experiment [2] was “Dose-dependent effect” throughout. Besides, the result (in the experiment with Salmon testes DNA [3]; in experiment [4]) was Active. Further, the GI50 is 0.67 µM with A-431, 0.36 µM in the experiment on MSTO-211H and 1.75 µM in the experiment on HeLa. Besides, in experiment [5], the result was inactive.
For `CCN(CC)CCn1c2ccc(Cl)cc2c2sc3ncccc3c(=O)c21`, the inhibition result in [1] and in experiment [2] was “Dose-dependent effect” each time. For the same molecule, the outcome (with Salmon testes DNA [3]; in experiment [4]) was Active. The GI50 with A-431 stood at 1.79 µM; in the experiment with MSTO-211H, 1.42 µM; in the experiment with HeLa, 4.2 µM. Moreover, the outcome in [5] was inactive.
Turning to `CCN(CC)CCn1c2ccc(Cl)cc2c2sc3cc(Cl)ccc3c(=O)c21`, the inhibition result in experiment [1] and in [2] was “Dose-dependent effect” in each case. Besides, the result (in [4]; in the experiment with Salmon testes DNA [6]) was Active. The GI50 with A-431 came to 3.29 µM; in the experiment with MSTO-211H, 2.99 µM; with HeLa, 4.31 µM. The result in experiment [5] was inactive.
`CCN(CC)CCn1c2ccc(OC)cc2c2sc3cc(Cl)ccc3c(=O)c21`: the inhibition entry in experiment [1] and in experiment [2] was “Dose-dependent effect” in each case. Moreover, the outcome (in [4]; with Salmon testes DNA [6]) was Active. The GI50 was determined as 5.44 µM in the experiment with A-431, 4.19 µM with MSTO-211H and 3.21 µM in the experiment on HeLa. Moreover, the result in experiment [5] was inactive.
As to `COc1cc(NS(C)(=O)=O)ccc1Nc1c2ccccc2nc2ccccc12`, the result in [4] was Active.
Consider `CCN(CC)CCn1c2ccc(OC)cc2c2sc3ncccc3c(=O)c21`, for which the inhibition result in [1] and in experiment [2] was “Dose-dependent effect” each time. The outcome (in the experiment with Salmon testes DNA [3]; in experiment [4]) was Active. The GI50 in the experiment on A-431 worked out at 1.9 µM; in the experiment with MSTO-211H, 0.7 µM; with HeLa, 2.61 µM. The result in experiment [5] was inactive.
Consider `COc1ccc2c(c1)c1sc3ncccc3c(=O)c1n2CCN(C)C`, for which the inhibition entry in [1] and in [2] was “Dose-dependent effect” throughout. Moreover, the outcome (with Salmon testes DNA [3]; in experiment [4]) was Active. Also, the GI50 in the experiment on A-431 amounted to 1.42 µM; in the experiment with MSTO-211H, 0.75 µM; in the experiment on HeLa, 2.71 µM. Besides, the outcome in experiment [5] was inactive.
Consider `CCN(CC)CCn1c2cc(OC)c(OC)cc2c2sc3cc(Cl)ccc3c(=O)c21`, for which the inhibition entry in [1] and in experiment [2] was “Dose-dependent effect” each time. Also, the result (in the experiment with Salmon testes DNA [3]; in experiment [4]) was Active. The values for the 50% growth inhibitory concentration (GI50) with A-431, in the experiment with MSTO-211H and in the experiment with HeLa were 2.22 µM, 2.37 µM and 4.55 µM, respectively. Besides, in experiment [5], the outcome was inactive.
For the molecule `COc1ccc2c(=O)c3c(sc2c1)c1cc(OC)c(OC)cc1n3CCN(C)C`, the inhibition entry in [1] and in experiment [2] was “Dose-dependent effect” each time. Moreover, the outcome (with Salmon testes DNA [3]; in [4]) was Active. Besides, the GI50 was 0.48 µM in the experiment with A-431, 0.44 µM in the experiment with MSTO-211H and 0.74 µM in the experiment with HeLa. Moreover, in experiment [5], the outcome was inactive.
